Test results from ChEMBL document CHEMBL4007505 (J Med Chem, 2017).
Calls of active or inactive are those of the source.

Experiments:
[1] = biological target: T1, Sodium-dependent dopamine transporter (Homo sapiens, UniProt Q01959); test: Enhancing of [125I]RTI-55 binding to recombinant human DAT expressed in HEK293 cell membranes preincubated for 10 mins followed by radioligand addition measured after 90 mins by micro beta scintillation counting analysis; set-up: concentration or dose not given beside the values
Method in brief: (§1)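 Membranes of HEK-293 cells stably expressing hDAT, hNET or hSERT. […] Compound preincubated 10 min at room temperature, then [125I]23 (40-80 pM final) or [3H]26 (1-3 nM for DAT and NET, 10-13 nM for SERT) added. Incubated 90 min at room temperature in the dark, then filtered. EC50 or Ki; mean ± SEM.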

[2] = biological target: T1, Sodium-dependent dopamine transporter; test: Enhancing of [3H]mazindol binding to recombinant human DAT expressed in HEK293 cell membranes preincubated for 10 mins followed by radioligand addition measured after 90 mins by micro beta scintillation counting analysis; set-up: concentration or dose not given beside the values; method in brief: as §1
[3] = biological target: T2, Sodium-dependent noradrenaline transporter (Homo sapiens, UniProt P23975); test: Enhancing of [125I]RTI-55 binding to recombinant human NET expressed in HEK293 cell membranes preincubated for 10 mins followed by radioligand addition measured after 90 mins by micro beta scintillation counting analysis; set-up: concentration or dose not given beside the values
[4] = biological target: T1, Sodium-dependent dopamine transporter; test: Inhibition of recombinant human DAT expressed in HEK293 cell […] as reduction in [3H]-DA uptake incubated for 22 mins by micro beta scintillation counting analysis
[5] = biological target: T2, Sodium-dependent noradrenaline transporter; test: Enhancing of [3H]mazindol binding to recombinant human NET expressed in HEK293 cell membranes preincubated for 10 mins followed by radioligand addition measured after 90 mins by micro beta scintillation counting analysis
[6] = biological target: T2, Sodium-dependent noradrenaline transporter; test: Inhibition of recombinant human NET expressed in HEK293 […] assessed as reduction in [3H]-norepinephrine uptake incubated for 22 mins by micro beta scintillation counting analysis
[7] = biological target: T3, Sodium-dependent serotonin transporter (Homo sapiens, UniProt P31645); test: Enhancing of [125I]RTI-55 binding to recombinant human SERT expressed in HEK293 cell membranes preincubated for 10 mins followed by radioligand addition measured after 90 mins by micro beta scintillation counting analysis
[8] = biological target: T3, Sodium-dependent serotonin transporter; test: Enhancing of [3H]mazindol binding to recombinant human SERT expressed in HEK293 cell membranes preincubated for 10 mins followed by radioligand addition measured after 90 mins by micro beta scintillation counting analysis
[9] = biological target: T3, Sodium-dependent serotonin transporter; test: Inhibition of recombinant human SERT expressed in HEK293 cell […] as reduction in [3H]5-HT uptake incubated for 22 mins by micro beta scintillation counting analysis
Target sequence in this assay (P31645 whole entry): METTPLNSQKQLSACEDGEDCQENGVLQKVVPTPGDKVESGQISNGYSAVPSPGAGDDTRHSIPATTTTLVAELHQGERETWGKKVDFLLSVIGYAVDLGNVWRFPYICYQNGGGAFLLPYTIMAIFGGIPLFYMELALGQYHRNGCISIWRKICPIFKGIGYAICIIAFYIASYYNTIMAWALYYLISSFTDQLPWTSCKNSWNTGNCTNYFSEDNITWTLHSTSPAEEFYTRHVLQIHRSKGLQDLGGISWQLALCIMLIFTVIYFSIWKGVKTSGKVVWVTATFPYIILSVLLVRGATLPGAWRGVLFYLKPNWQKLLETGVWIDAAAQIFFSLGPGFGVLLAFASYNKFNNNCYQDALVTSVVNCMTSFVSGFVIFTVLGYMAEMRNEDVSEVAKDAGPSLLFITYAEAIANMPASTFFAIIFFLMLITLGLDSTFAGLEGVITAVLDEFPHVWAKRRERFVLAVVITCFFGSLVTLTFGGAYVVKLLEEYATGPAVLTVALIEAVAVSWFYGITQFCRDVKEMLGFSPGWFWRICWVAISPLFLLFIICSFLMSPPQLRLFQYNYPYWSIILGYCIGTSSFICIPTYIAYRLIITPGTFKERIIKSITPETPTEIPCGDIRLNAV

[10] = biological target: Sodium-dependent dopamine transporter (Mus musculus) (UniProt Q61327); test: (§2) Enhancing of [125I]RTI-55 binding to mouse DAT expressed in HEK293 cells preincubated for 10 mins followed by radioligand addition measured after 90 mins by micro beta scintillation counting analysis; format: cell-based
Method in brief: (§3)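 Membranes preincubated 10 min at room temperature with compound in Krebs-HEPES buffer pH 7.4, then [125I]23 at fixed 45-50 pM for 90 min in the dark, filtered. […] EC50 and % control binding; mean ± SEM.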

[11] = biological target: T4, Sodium-dependent dopamine transporter (Mus musculus, UniProt Q61327); test: as §2; format: cell-based; method in brief: as §3
[12] = biological target: T4, Sodium-dependent dopamine transporter; test: Inhibition of mouse DAT expressed in HEK293 cells assessed as reduction in [3H]-DA uptake; format: cell-based
[13] = biological target: T4, Sodium-dependent dopamine transporter; test: Inhibition of [125I]RTI-55 binding to mouse DAT expressed in HEK293 cells preincubated for 10 mins followed by radioligand addition measured after 90 mins by micro beta scintillation counting analysis; format: cell-based
[14] = biological target: T1, Sodium-dependent dopamine transporter; test: Enhancing of [3H]WIN35,428 binding to recombinant human DAT expressed in HEK293 cell membranes at 10 uM pre-incubated for 10 mins before radioligand addition and measured 90 mins after radioligand addition by micro beta scintillation counting analysis relative to control
[15] = biological target: T1, Sodium-dependent dopamine transporter; test: Inhibition of [3H]WIN35,428 binding to recombinant human DAT expressed in HEK293 cell membranes at 10 uM pre-incubated for 10 mins before radioligand addition and measured 90 mins after radioligand addition by micro beta scintillation counting analysis relative to control
Mus musculus = test: Antiallodynic activity in mouse chronic constriction injury model of neuropathic pain assessed as time duration of action for increasing in paw withdrawal threshold at 3 umol/kg, po administered on day 7 post injury; format: functional
[16] = biological target: Alpha-2A adrenergic receptor (Homo sapiens, UniProt P08913); test: Displacement of [3H]Rauwolscine from human adrenergic alpha2A receptor
[17] = biological target: T5, Alpha-1A adrenergic receptor (Homo sapiens, UniProt P35348); test: Displacement of [3H]Prazosin from human adrenergic alpha1A receptor
T5 sequence (P35348 whole entry): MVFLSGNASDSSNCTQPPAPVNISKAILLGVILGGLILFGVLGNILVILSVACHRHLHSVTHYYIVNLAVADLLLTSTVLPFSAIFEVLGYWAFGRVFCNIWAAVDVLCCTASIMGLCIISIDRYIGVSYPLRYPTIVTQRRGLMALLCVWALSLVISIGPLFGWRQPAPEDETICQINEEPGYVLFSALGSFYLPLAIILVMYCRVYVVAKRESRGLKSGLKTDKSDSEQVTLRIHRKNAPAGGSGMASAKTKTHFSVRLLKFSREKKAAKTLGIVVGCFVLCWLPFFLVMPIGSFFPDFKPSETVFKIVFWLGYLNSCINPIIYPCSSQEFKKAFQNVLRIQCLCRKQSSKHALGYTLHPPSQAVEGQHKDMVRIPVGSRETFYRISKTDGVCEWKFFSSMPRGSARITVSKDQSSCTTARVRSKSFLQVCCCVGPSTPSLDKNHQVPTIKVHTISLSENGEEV

[18] = biological target: T6, Alpha-1B adrenergic receptor (Homo sapiens, UniProt P35368); test: Displacement of [3H]Prazosin from human adrenergic alpha1B receptor
T6 sequence (P35368 whole entry): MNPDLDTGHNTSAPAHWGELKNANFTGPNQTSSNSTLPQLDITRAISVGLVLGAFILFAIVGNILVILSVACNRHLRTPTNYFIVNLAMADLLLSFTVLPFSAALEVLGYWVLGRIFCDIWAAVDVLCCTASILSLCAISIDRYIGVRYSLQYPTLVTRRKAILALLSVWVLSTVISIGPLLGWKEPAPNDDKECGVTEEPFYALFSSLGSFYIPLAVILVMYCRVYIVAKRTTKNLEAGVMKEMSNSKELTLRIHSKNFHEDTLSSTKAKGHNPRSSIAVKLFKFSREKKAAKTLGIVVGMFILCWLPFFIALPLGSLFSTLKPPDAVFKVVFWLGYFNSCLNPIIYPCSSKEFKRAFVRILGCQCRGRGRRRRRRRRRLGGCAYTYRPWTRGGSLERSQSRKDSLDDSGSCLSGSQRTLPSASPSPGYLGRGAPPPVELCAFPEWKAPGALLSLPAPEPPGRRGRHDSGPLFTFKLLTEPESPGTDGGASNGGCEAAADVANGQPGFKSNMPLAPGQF

[19] = biological target: T7, Alpha-1D adrenergic receptor (Homo sapiens, UniProt P25100); test: Displacement of [3H]Prazosin from human adrenergic alpha1D receptor
T7 sequence (P25100 whole entry): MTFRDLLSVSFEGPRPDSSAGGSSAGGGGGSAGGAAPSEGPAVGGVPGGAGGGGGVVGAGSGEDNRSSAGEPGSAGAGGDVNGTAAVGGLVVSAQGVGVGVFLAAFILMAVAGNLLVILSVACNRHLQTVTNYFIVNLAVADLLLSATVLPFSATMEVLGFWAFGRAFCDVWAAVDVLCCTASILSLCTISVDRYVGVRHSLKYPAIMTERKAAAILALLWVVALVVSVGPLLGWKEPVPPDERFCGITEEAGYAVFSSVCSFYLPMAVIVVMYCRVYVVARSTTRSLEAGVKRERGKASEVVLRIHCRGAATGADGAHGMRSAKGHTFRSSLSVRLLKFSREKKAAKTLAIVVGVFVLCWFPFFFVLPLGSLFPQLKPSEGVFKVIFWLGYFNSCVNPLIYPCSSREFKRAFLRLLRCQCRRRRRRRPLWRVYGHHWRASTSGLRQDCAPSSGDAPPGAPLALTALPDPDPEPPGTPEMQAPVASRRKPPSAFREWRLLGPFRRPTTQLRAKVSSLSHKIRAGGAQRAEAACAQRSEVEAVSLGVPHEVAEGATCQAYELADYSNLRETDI

[20] = biological target: T8, Alpha-2C adrenergic receptor (Homo sapiens, UniProt P18825); test: Displacement of [3H]Rauwolscine from human adrenergic alpha2C receptor
T8 sequence (P18825 whole entry): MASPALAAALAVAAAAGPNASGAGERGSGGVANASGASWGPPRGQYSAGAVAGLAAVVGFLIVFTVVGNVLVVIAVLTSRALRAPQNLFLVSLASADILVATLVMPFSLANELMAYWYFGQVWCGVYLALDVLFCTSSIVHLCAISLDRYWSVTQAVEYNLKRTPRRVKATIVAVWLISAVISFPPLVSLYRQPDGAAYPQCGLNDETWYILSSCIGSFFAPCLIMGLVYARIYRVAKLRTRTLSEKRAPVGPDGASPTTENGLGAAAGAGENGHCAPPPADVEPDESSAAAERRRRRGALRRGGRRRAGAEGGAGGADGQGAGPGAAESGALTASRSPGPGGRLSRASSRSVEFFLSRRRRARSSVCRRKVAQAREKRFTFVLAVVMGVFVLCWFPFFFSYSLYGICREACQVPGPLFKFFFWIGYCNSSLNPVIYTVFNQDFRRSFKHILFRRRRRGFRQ

T2 sequence (P23975 whole entry): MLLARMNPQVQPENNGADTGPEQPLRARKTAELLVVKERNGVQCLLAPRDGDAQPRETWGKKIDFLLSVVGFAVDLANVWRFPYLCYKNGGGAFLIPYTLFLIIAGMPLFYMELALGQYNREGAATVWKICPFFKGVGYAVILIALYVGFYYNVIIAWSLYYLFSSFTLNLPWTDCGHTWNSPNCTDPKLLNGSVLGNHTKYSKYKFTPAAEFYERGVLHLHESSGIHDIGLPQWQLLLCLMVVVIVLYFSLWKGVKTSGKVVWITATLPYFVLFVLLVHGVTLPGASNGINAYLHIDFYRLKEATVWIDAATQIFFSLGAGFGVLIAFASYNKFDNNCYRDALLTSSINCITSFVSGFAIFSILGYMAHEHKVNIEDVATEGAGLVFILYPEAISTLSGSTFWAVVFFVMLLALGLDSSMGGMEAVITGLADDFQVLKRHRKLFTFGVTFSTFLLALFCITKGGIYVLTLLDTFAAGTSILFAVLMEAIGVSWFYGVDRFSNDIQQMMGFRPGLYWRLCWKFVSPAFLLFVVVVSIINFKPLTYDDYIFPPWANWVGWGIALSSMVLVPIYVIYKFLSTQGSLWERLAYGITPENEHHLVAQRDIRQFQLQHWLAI
T1 sequence (Q01959 whole entry): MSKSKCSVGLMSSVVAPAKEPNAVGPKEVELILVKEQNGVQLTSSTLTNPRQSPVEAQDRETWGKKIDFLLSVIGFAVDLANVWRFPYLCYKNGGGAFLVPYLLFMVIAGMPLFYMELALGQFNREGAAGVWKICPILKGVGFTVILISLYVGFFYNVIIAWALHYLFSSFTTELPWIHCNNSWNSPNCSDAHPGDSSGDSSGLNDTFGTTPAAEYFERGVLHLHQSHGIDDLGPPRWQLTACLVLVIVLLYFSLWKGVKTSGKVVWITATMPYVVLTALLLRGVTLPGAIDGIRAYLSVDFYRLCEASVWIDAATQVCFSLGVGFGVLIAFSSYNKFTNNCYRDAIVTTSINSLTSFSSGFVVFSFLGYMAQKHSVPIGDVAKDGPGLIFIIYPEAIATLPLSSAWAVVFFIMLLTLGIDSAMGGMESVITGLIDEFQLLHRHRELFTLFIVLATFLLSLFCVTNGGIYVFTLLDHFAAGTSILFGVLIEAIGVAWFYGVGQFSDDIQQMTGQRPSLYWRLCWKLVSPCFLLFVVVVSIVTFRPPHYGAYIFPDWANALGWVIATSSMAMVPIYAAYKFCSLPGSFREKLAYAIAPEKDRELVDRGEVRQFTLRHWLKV
T4 sequence (Q61327 whole entry): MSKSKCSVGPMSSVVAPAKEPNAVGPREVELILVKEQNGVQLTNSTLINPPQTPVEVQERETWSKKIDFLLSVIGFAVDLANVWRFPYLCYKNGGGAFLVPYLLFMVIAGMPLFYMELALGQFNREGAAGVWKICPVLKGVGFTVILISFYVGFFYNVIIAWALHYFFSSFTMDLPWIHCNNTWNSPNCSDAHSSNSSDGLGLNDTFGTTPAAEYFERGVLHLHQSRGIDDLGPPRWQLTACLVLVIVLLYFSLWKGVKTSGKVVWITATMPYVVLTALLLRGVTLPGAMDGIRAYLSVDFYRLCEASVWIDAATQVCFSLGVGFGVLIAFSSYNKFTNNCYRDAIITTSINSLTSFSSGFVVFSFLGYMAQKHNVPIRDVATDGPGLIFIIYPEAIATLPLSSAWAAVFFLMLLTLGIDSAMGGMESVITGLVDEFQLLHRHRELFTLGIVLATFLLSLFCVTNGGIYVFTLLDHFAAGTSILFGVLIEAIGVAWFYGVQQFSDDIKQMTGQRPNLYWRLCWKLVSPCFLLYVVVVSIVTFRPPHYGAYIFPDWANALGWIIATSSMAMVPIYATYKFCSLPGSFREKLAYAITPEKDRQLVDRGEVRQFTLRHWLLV
Chain of Alpha-2A adrenergic receptor (P08913 whole entry): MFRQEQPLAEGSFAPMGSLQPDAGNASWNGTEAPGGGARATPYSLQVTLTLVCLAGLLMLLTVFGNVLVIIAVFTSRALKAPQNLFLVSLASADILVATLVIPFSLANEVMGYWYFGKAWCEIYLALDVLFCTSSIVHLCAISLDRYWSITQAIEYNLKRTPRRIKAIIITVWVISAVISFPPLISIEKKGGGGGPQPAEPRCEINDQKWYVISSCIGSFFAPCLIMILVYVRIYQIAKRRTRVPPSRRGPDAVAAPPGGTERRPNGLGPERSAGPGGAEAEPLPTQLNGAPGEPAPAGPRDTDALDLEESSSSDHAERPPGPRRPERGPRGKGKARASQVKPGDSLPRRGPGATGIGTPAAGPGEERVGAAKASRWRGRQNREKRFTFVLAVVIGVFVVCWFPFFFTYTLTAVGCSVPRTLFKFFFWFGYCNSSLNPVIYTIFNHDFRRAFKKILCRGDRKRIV
Chain of Sodium-dependent dopamine transporter (Mus musculus) (Q61327 whole entry): as the sequence (Q61327 whole entry) above

SMILES: CNC(=O)[C@@]12C[C@@H]1[C@@H](n1cnc3c(NC)nc(C#Cc4ccc(Cl)s4)nc31)[C@H](O)[C@@H]2O
- Activity [1]: 550%
- EC50 ([1]; read-out: EC50): 35.1 nM
- Activity [2]: 403%
- EC50 ([2]; read-out: EC50): 131 nM
- Activity [3]: 386%
- EC50 ([3]; read-out: EC50): 1180 nM
- IC50 [4]: 253 nM
- Activity [5]: inactive
- IC50 [6]: > 10000 nM
- Activity [7]: inactive
- EC50 ([7]; read-out: EC50): > 10000 nM
- Activity [8]: inactive
- EC50 [8]: > 10000 nM
- IC50 [9]: > 10000 nM
- Emax [10]: 1150%
- EC50 [11]: 2230 nM
- IC50 [12]: 2290 nM

SMILES: COC(=O)[C@H]1[C@@H](OC(=O)c2ccccc2)C[C@@H]2CC[C@H]1N2C [COCAINE]
- EC50 ([1]; hek293): Not Active
- EC50 ([2]; hek293): Not Active
- EC50 ([7]; hek293): Not Active
- IC50 [12]: 200 nM
- Ki [13]: 850 nM

SMILES: CNC(=O)[C@H]1O[C@@H](n2cnc3c(NC)nc(C#Cc4ccc(Cl)s4)nc32)[C@H](O)[C@@H]1O
- Activity [14]: 321%
- inhibition [15]: inactive
- Time (Mus musculus): >6 h
- Ki [16]: 5000 to 10000 nM
- Ki [17]: > 10000 nM
- Ki [18]: > 10000 nM
- Ki [19]: > 10000 nM
- Ki [20]: > 10000 nM
